ChEMBL document CHEMBL4342521 (J Med Chem, 2020)
Activity calls are given as the source filed them. The rule behind the calls is not given here.

Experiments:
NCI-H226 = assay: Antiproliferative activity against human NCI-H226 cells assessed as reduction in cell viability after 48 hrs by CellTiter-Blue assay; type: functional; details: NCI-H226, 48 h, read-out: LC50 (the source's name)
Method in brief: (§1)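 Cells grown in RPMI1640 with 10% FBS at 37 °C, 5% CO₂. 5,000–10,000 cells/well were pre-incubated overnight, and a time-zero CellTiter-Blue read was taken. Six 10-fold dilutions (top final 10 μM) were applied for 48 h, followed by 0.125 mg/mL CellTiter-Blue for 2–4 h. Resorufin fluorescence was read at ex 560/em 590 nm. […] Triplicates.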

[1] = Cmax in CD1 mouse at 20 mg/kg, po via gavage after 24 hrs by LC-MS/MS analysis; type: ADME, organism-based; set-up: dose 20 mg/kg, route oral; details: in vivo
Method in brief: (§2)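 Male CD-1 mice, fasted overnight, 3 per route; compound in PBS with 5% DMSO, iv bolus 5 mg/kg or oral gavage 20 mg/kg. Blood sampled at 5, 15, 30 min and 1–24 h. Plasma protein-precipitated with acetonitrile plus internal standard, quantified by LC-MS/MS (MRM). AUC by linear trapezoidal method; parameters by non-compartmental analysis.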

RS4-11 [2] = assay: Upregulation of P21WAF1/Cip1 protein expression in human RS4:11 cells harboring wild type p53/FLT3 at 50 to 200 nM after 24 hrs by Western blot analysis; type: functional, cell-based
Method in brief: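 RS4;11 cells were cultured in RPMI-1640 with 10% FBS and HL-60 cells in IMDM with 20% FBS. Cells were plated at 1,500,000 per well, grown 12 h, then drug-treated. Lysis was in RIPA buffer with sonication and centrifugation, and loading was normalized by BCA. Lysates were run on 4–12% Bis-Tris gels in MES buffer and transferred, and membranes were probed overnight at 4 °C with 1/1000 primary antibodies.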

BT-549 = assay: Antiproliferative activity against human BT549 cells assessed as reduction in cell viability after 48 hrs by CellTiter-Blue assay; type: functional; details: BT-549, 48 h, read-out: LC50 (the source's name); method in brief: as §1
RS4-11 [3] = assay: Induction of apoptosis in human RS4:11 cells harboring wild type p53/FLT3 assessed as cleavage of pro-caspase 3 at 200 nM after 24 hrs by Western blot analysis; type: functional, cell-based
Method in brief: (§3)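 Cells (1,500,000 per well) grown 12 h, then drug-treated as specified. Lysed in RIPA buffer, sonicated, centrifuged, protein normalized by BCA. Run on 4–12% Bis-Tris gels in MES, transferred, probed overnight at 4 °C with primary antibodies at 1/1000. Actin served as reference for LC3-II quantitation.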

CAKI-1 = assay: Antiproliferative activity against human Caki1 cells assessed as reduction in cell viability after 48 hrs by CellTiter-Blue assay; type: functional; details: CAKI-1, 48 h, read-out: LC50 (the source's name); method in brief: as §1
HCT-15 = assay: Antiproliferative activity against human HCT15 cells assessed as reduction in cell viability after 48 hrs by CellTiter-Blue assay; type: functional; details: HCT-15, 48 h, read-out: LC50 (the source's name); method in brief: as §1
Histone deacetylase 9 = Histone deacetylase 9 (Homo sapiens, UniProt Q9UKV0); assay: (§4) Inhibition of recombinant human C-terminal His-tagged HDAC9 (604 to 1066 residues) expressed in baculovirus infected Sf9 cells using Boc-Lys (trifluoroacetyl)-AMC as substrate preincubated for 1 hr followed by substrate addition and measured after 2 hrs by fluorescence based micro plate reader analysis
Method in brief: (§5)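 Recombinant enzyme was preincubated with serially varied inhibitor for 1 h at 30 °C. Boc-Lys(trifluoroacetyl)-AMC was then added to a final 50 μM and incubated 2 h at 30 °C. The reaction was stopped with developer containing trypsin and TSA, and fluorescence (ex 360/em 460 nm) was read 30 min later. Inhibition was taken relative to control wells and fitted to a variable-slope log(inhibitor) curve. Values are the mean of at least three experiments.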

Trypsin (Homo sapiens) = Trypsin (Homo sapiens) (UniProt P07477+P07478+P35030); assay: Inhibition of trypsin (unknown origin); type: protein assay
MV4-11 [4] = assay: Inhibition of MDM2 degradation in human MV4-11 cells harboring wild type p53/FLT3-ITD mutant at 100 nM after 12 hrs in presence of MDM2 inhibitor RG7388 by Western blot analysis relative to control; type: functional; details: MV4-11, 12 h; method in brief: as §3
[5] = AUC (0 to infinity) in CD1 mouse at 5 mg/kg, iv after 24 hrs by LC-MS/MS analysis; type: ADME, organism-based; set-up: dose 5 mg/kg, route intravenous, time infinity; details: in vivo; method in brief: as §2
HL-60 = assay: Induction of apoptosis in p53 null human HL60 cells harboring wild type FLT3 assessed as cleavage of pro-caspase 3 at 50 to 200 nM after 24 hrs by Western blot analysis; type: functional, cell-based; method in brief: as §3
Histone deacetylase 5 = Histone deacetylase 5 (Homo sapiens, UniProt Q9UQL6); assay: Inhibition of recombinant human HDAC5 using Boc-Lys (trifluoroacetyl)-AMC as substrate preincubated for 1 hr followed by substrate addition and measured after 2 hrs by fluorescence based micro plate reader analysis; method in brief: as §5
Histone deacetylase 7 = Histone deacetylase 7 (Homo sapiens, UniProt Q8WUI4); assay: as §4, with “N-terminal GST-tagged HDAC7 (518” for “C-terminal His-tagged HDAC9 (604”, “end” for “1066”
MV4-11 [6] = assay: Induction of apoptosis in human MV4-11 cells harboring wild type p53/FLT3-ITD mutant assessed as upregulation of P21WAF1/Cip1 expression at 50 to 200 nM after 24 hrs by Western blot analysis; type: functional, cell-based; method in brief: as §3
T47D = assay: Antiproliferative activity against human T47D cells assessed as reduction in cell viability after 48 hrs by CellTiter-Blue assay; type: functional; details: read-out: LC50 (the source's name)
Method in brief: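 NCI-60 panel lines grown in RPMI1640 with 10% FBS at 37 °C, 5% CO₂. Seeded at 5,000–10,000 cells/well and pre-incubated overnight. Exposed for 48 h to six 10-fold dilutions (top final 10 μM), with a time-zero plate read at dosing. CellTiter-Blue (0.125 mg/mL) for 2–4 h, fluorescence 560/590 nm, triplicate curves.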

RS4-11 [7] = assay: Antiproliferative activity agaisnt human RS4:11 cells expressing wild type p53/FLT3 assessed as cell death at 10 uM after 48 hrs by CellTiter-blue assay; type: functional, cell-based
SK-OV-3 = assay: Antiproliferative activity against human SKOV3 cells assessed as reduction in cell viability after 48 hrs by CellTiter-Blue assay; type: functional; details: SK-OV-3, 48 h, read-out: LC50 (the source's name); method in brief: as §1
SF-268 = assay: Antiproliferative activity against human SF268 cells assessed as reduction in cell viability after 48 hrs by CellTiter-Blue assay; type: functional; details: SF-268, 48 h, read-out: LC50 (the source's name); method in brief: as §1
NCI/ADR-RES = assay: Antiproliferative activity against human NCI/ADR-RES cells assessed as reduction in cell viability after 48 hrs by CellTiter-Blue assay; type: functional; details: read-out: LC50 (the source's name); method in brief: as §1
[8] = Oral bioavailability in CD1 mouse at 20 mg/kg dosed via gavage after 24 hrs by LC-MS/MS analysis; type: ADME, organism-based; details: in vivo
Method in brief: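 Male CD-1 mice (n = 3) were fasted overnight and given compound in PBS with 5% DMSO, 5 mg/kg iv bolus or 20 mg/kg by gavage. Blood was sampled from 5 min to 24 h. Plasma was protein-precipitated with acetonitrile containing internal standard and quantified by LC-MS/MS (MRM). AUC was calculated by the linear trapezoidal method and parameters by non-compartmental analysis.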

Chain of Histone deacetylase 5 (Q9UQL6 whole entry): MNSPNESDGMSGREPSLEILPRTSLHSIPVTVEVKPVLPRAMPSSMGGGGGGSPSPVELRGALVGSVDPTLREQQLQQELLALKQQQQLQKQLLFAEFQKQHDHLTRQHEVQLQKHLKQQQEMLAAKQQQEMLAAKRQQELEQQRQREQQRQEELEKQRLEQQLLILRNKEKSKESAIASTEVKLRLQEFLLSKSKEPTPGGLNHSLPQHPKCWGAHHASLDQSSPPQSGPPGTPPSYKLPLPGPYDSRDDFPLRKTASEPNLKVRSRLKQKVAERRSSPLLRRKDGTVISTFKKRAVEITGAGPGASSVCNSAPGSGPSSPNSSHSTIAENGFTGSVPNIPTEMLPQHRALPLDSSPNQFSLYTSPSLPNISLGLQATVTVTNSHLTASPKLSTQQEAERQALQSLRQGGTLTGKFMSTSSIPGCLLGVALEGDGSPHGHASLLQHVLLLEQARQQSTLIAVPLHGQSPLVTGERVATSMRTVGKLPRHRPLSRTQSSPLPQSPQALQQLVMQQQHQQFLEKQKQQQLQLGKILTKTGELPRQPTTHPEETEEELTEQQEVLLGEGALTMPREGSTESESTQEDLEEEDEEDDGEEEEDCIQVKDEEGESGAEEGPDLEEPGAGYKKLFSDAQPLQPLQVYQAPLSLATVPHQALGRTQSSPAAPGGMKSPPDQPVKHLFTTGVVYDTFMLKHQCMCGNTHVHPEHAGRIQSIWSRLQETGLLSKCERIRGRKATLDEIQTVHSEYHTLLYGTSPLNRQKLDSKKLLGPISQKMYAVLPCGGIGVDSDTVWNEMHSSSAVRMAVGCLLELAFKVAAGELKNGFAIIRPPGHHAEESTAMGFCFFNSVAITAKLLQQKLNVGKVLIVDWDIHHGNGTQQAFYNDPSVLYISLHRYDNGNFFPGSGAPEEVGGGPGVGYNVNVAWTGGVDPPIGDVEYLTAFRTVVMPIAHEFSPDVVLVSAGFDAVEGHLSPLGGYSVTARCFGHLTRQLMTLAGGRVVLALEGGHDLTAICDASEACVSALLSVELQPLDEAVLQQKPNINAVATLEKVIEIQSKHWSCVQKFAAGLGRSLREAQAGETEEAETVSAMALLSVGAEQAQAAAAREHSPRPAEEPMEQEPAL
Chain of Histone deacetylase 7 (Q8WUI4 whole entry): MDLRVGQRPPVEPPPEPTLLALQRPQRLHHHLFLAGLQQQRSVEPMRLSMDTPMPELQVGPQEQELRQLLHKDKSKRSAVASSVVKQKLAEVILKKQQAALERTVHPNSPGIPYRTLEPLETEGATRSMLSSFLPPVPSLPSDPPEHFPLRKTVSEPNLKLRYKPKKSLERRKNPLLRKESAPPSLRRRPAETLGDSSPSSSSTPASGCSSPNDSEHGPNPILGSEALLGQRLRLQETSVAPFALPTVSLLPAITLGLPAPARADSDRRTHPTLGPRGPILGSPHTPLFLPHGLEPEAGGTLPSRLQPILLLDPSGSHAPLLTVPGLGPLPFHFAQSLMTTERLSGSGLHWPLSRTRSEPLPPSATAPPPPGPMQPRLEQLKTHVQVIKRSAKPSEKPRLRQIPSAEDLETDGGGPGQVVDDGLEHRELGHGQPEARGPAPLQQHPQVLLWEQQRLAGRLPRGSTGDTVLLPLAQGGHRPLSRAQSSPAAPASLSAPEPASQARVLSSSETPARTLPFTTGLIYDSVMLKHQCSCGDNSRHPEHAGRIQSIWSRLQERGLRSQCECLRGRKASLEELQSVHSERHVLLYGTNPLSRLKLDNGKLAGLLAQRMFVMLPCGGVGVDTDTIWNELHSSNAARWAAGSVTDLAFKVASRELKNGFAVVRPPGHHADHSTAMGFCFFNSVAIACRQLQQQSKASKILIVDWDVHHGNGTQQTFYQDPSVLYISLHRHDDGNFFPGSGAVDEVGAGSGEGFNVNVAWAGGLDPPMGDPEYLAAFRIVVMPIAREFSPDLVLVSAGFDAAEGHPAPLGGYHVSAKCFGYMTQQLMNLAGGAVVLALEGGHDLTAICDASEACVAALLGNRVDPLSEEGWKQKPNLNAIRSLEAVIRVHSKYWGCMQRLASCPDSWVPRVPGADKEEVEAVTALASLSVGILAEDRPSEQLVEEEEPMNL
Chain of Histone deacetylase 9 (Q9UKV0 whole entry, the tested form may be a part): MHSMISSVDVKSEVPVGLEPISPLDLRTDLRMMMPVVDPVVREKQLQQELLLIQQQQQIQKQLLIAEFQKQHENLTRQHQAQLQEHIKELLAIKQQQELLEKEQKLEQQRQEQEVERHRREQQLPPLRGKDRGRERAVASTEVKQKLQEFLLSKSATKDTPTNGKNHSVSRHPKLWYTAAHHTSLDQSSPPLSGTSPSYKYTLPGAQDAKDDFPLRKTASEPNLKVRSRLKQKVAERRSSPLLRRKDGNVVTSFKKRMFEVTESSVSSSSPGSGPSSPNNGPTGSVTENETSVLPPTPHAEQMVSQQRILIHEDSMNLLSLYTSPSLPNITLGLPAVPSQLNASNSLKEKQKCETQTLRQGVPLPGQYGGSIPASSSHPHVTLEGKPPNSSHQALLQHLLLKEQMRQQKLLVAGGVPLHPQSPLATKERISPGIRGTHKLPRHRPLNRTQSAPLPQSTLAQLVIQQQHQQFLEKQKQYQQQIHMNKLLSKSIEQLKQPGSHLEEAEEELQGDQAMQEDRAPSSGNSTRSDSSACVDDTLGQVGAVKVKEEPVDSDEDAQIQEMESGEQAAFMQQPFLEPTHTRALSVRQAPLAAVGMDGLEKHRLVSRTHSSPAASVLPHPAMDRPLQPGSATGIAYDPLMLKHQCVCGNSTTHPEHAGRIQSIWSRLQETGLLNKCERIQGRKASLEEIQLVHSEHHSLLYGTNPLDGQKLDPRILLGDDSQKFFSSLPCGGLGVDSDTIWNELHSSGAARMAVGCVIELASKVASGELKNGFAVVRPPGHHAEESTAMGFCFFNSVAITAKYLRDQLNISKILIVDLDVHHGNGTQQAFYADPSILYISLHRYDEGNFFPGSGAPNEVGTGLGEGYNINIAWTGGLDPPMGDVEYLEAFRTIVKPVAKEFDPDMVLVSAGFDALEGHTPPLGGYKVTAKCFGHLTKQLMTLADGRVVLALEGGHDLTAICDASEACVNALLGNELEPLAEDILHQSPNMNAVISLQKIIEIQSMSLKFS

With `CCCNNC(=O)/C=C/c1ccc(CNCCc2c(C)[nH]c3ccccc23)cc1.O=C(O)C(F)(F)F` the CC50 (NCI-H226) was 0.46 µM, the Cmax [1] was 0.0451 µg/mL and the Activity (RS4-11 [2]) was “Active”. For the same compound, the CC50 (BT-549) was greater than 10 µM, the Activity (RS4-11 [3]) was “Active” and the CC50 (CAKI-1) was 4.3 µM. For the same compound, the CC50 (HCT-15) was greater than 10 µM, the IC50 (Histone deacetylase 9) was greater than 10 µM and the inhibition (Trypsin (Homo sapiens)) was “inactive”. The inhibition at 0.1 µM (MV4-11 [4]) was 100%, the AUC [5] was 0.334 µg·h/mL and the Activity (HL-60) was “inactive”. The IC50 (Histone deacetylase 5) was greater than 10 µM, the IC50 (Histone deacetylase 7) was greater than 10 µM and the Activity (MV4-11 [6]) was “Active”. For the same compound, the CC50 (T47D) was greater than 10 µM, the Activity (RS4-11 [7]) was “Active” and the CC50 (SK-OV-3) was greater than 10 µM. It also gave a CC50 (SF-268) greater than 10 µM, a CC50 (NCI/ADR-RES) greater than 10 µM and an F [8] of 19.8%.
